Most compounds without a hit are left out; they make up all but 1.9% or so of the library.
APJ antagonist = antagonists of human apelin receptor APJ, primary screen, CHO-K1 cells, beta-arrestin complementation, luminescence; 330,000 tested, 0.32% active; AID 2521, 2010; inhibition, % at 20 µM; P35414;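 active = inhibition above about 40% at 20 µM, limit read from the data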;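 also: cells challenged with 10 nM apelin-13 agonist together with compound; plate controls were apelin-13 plus DMSO wells for no effect and DMSO wells lacking apelin-13 for full effect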
Target sequence (P35414 whole entry, looked up): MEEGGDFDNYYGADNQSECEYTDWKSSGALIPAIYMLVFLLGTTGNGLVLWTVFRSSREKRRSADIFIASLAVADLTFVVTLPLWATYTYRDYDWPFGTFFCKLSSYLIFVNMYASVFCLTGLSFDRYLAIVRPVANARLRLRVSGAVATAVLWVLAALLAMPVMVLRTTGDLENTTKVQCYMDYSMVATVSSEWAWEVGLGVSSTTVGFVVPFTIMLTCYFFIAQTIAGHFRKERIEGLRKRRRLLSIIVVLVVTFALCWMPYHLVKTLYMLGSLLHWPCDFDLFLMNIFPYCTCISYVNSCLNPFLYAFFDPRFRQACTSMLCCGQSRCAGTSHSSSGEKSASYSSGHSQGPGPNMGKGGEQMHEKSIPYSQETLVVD
EBI2 antag = EBI2 receptor antagonists, beta-arrestin recruitment, primary screen, cell-based, luminescence, 7a,25-OHC stimulation, uHTS | 360,000 tested, 0.81% active | AID 651636, 2012 | inhibition, % at 5 µM | 7a,25-OHC stimulated; in the data active = inhibition above about 38%;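 also: enzyme fragment complementation signal reports receptor beta-arrestin coupling in cells; 0% = agonist plus DMSO wells and 100% = wells without agonist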
H9c2 TAG inh = inhibitors of triacylglycerol accumulation, primary screen, cell-based, uHTS, fluorescence, H9c2; 230,000 tested, 0.66% active; inhibition, % at 12.5 µM; AID 651582, 2012; H9c2 cells, Nile Red lipid (TAG) fluorescence; cells loaded with 200 µM oleic acid;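 active = pattern-corrected inhibition of lipid staining of at least 50% with the nuclear-stain viability signal not falling by more than 50%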;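 also: 0% = DMSO wells and 100% = triacsin C control wells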
APJ agonist = agonists of human apelin receptor APJ, primary screen, CHO-K1 cells, PathHunter beta-arrestin, luminescence. 0% DMSO wells, 100% apelin. activation, % at 20 µM. 330,000 tested, 0.11% active. P35414;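 active = activation more than six SD over the plate average, tested at 20 µM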;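 also: 0% = DMSO alone and 100% = apelin-13 at 10 nM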
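assay system = CHO-K1 APJ beta-arrestin complementation cell line | input = cell density 1000 per well | dosing = compound 20 µM once, DMSO 1% | timing = compound 90 min 25 °C, reagent 1 h | measured by = luminescence from split beta-galactosidase complementation, Galacton Star/Emerald II substrate | read-out basis = APJ agonist activity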
CXCR6 inh = CXCR6 receptor inhibitors, primary screen, cell-based, beta-arrestin, luminescence, CHO-K1 PathHunter, 1536-well; C-X-C chemokine receptor type 6 (Homo sapiens), O00574; inhibition, % at 20 µM; 360,000 tested, 0.36% active; in the data active = inhibition above about 34%, passing the limit was not always enough;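 also: antagonist mode with CXCL16 agonist at 10 nM final; 0% = 10 nM CXCL16 with DMSO and 100% = unstimulated wells without agonist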
CCR6 antag = CCR6 receptor antagonists, primary screen, cell-based, CHO-K1, luminescence, beta-arrestin, uHTS. inhibition, % at 20 µM. 340,000 tested, 0.49% active. C-C chemokine receptor type 6 (Homo sapiens), P51684. CHO-K1 CCR6 PathHunter beta-arrestin, CCL20-stimulated;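 active = compounds whose inhibition of the agonist-driven luminescence signal at 20 µM reaches about 50%, limit read from the data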;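 also: cells stimulated with CCL20 at 14 nM final; plate controls were DMSO with CCL20 for no effect and DMSO without agonist for full effect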
APJ antag confirm = APJ antagonists blocking beta-arrestin recruitment, confirmation, cell-based, luminescence, single concentration, uHTS hits; shares compounds with APJ antagonist; antagonist mode; inhibition, % at 20 µM; 950 tested, 66% active; AID 2766, 2010; in the data active = inhibition above about 50%
* = called active by the depositor; x = no result given.

SMILES	APJ antagonist	EBI2 antag	H9c2 TAG inh	APJ agonist	CXCR6 inh	CCR6 antag	APJ antag confirm
O=C(CCC(=O)c1cccs1)OCC(=O)c1ccc(Cl)s1	41*	2	x	-2	10	14	-2
Cc1ccccc1-n1c(Cn2c(=O)sc3ccccc32)nnc1SCC(=O)N1CCOCC1	52*	5	9	0	-2	5	19
C=CCN1C(=O)/C(=C\C=C2\N(C)c3ccccc3C2(C)C)SC1=S	57*	38	-210	-7	30	71*	82*
Cc1cc(NCCCN2CCOCC2)n2ncc(-c3ccc(Cl)cc3)c2n1	15	18	x	0	-7	17	x
COc1cccc(OCc2nc3ccccc3c(=O)n2N)c1	43*	-14	x	-2	2	-11	-32
CS(=O)(=O)c1ncc(Cl)c(C(=O)Nc2ccc(N3CCOCC3)cc2)n1	22	2	x	0	25	44	x
COc1ccc(/C=N/NC(=S)NC2CCS(=O)(=O)C2)cc1OC (centres undefined)	-1	-2	x	0	-3	0	x
O=C(Nc1ccc(F)cc1)C(c1ccnc2ccccc12)N1CCN(C(=O)c2ccco2)CC1 (centres undefined)	x	-7	x	x	x	x	x
CCCc1ccc(OC(=O)c2ccc(O)cc2Cl)cc1	-4	9	-44	-3	2	-3	x
CCc1nc2ccc(C(=O)NCCc3ccccn3)cn2c1N(C)CCC(C)C	x	-1	-2	x	-7	x	x
CC(C)c1ccc(NC(=O)CN2C(=O)COc3ccc(S(=O)(=O)N4CCOCC4)cc32)cc1	45*	-10	x	-4	8	-1	-13
CCOc1cc(/C=C2/C(=O)ON=C2C)cc(Br)c1O	41*	3	x	-6	16	57*	56*
COCC(C)n1c(SCC(=O)N2CCc3ccccc3C2)nc2ccccc2c1=O (centres undefined)	11	0	x	-3	10	9	x
CC(=O)Nc1ccc(S(=O)(=O)N(C)CC(=O)Nc2nc3ccccc3[nH]2)cc1	13	-7	5	-6	-5	2	x
ON1C(c2ccc(Cl)cc2Cl)N(O)[C@H]2CCCC[C@H]21 (some centres undefined)	55*	-5	x	-9	8	80*	85*
COCCNC(=S)N/N=C(\C)c1ccc(Cl)c(Cl)c1Cl	43*	13	1	-4	27	38	36
O=C1c2cccc3c(Nc4ccccc4Cl)c([N+](=O)[O-])cc(c23)C(=O)N1CCO	53*	13	-16	-7	40*	65*	84*
Cc1ccccc1NC(=O)c1ccc(Nc2c([N+](=O)[O-])cc([N+](=O)[O-])c3ccccc23)cc1	57*	22	4	-5	42*	60*	90*
COc1ccc(Cl)cc1NC(=O)CCN1C(=O)C2C3CCC(C3)C2C1=O (centres undefined)	1	15	x	0	3	0	x
Cc1ccc(C(C#N)c2ccc3c(C(F)(F)F)cc(C(F)(F)F)nc3n2)cc1 (centres undefined)	49*	-9	23	-6	35	54*	80*
Cc1[nH]c2c(Cl)cccc2c(=O)c1CN1CCCCCC1	-7	-3	x	-3	3	7	x
CCCCCCN1C[C@H](O)[C@@H](n2cc(C3CC3)nn2)C[C@@H]1c1ccc(C)cc1	x	7	-14	x	-1	x	x
CC1=Nc2ccccc2/C1=C/c1sc(=N)n(-c2nccs2)c1O	46*	9	x	-11	18	49	53*
Cc1ccccc1C(=O)N1CCC(C(=O)NN2C(=O)NC3(CCCCC3)C2=O)CC1	29	-9	-2	0	10	7	x
N#CC(c1ccccc1)c1ccc2c(C(F)(F)F)cc(C(F)(F)F)nc2n1 (centres undefined)	42*	-20	8	-5	23	53*	88*
SMILES	APJ antagonist	EBI2 antag	H9c2 TAG inh	APJ agonist	CXCR6 inh	CCR6 antag	APJ antag confirm
O=C(ONC1=NCCCCC1)c1cccc([N+](=O)[O-])c1	-41	-16	12	6	-27	-27	x
CCCCOc1ccc(C(=O)N/C(=C/C=C/c2ccccc2)C(=O)NCCCO)cc1	16	2	-7	-4	2	10	x
CCN(Cc1ccccc1)C(=O)Cn1c(=O)n(CC(=O)N2CCCCC2)c(=O)c2sccc21	8	-1	x	-4	-4	0	x
Cc1ccc(C(=O)CNc2ccc(C)c(Cl)c2)cc1	64*	35	x	-8	22	60*	93*
CNC(=O)c1nnsc1S(=O)(=O)c1ccc(Cl)cc1	47*	-6	44	-3	64*	77*	70*
CCOc1ccc(Cl)cc1-c1cc(C(=O)NCC2CCCCC2)[nH]n1	x	7	-10	x	-3	x	x
Cc1ccc(N=C2C(=O)Nc3ccc(Br)cc32)cc1	68*	17	x	-16	36	54*	156*
COc1ccc(NS(=O)(=O)c2ccc3ccccc3c2)c2ncccc12	66*	24	x	-12	20	32	52*
O=S(=O)(Nc1cccc2cccnc12)c1ccccc1	89*	62*	x	-15	69*	90*	72*
COc1cc(NS(=O)(=O)c2ccc(NC(=S)Nc3ccccc3)cc2)nc(OC)n1	6	-2	-1	9	-7	-2	x
O=[N+]([O-])c1c(NCCCO)cc(Sc2nc3ccccc3s2)c2nonc12	76*	49*	x	-7	97*	115*	117*
CC(C)CN=Cc1c(O)c([N+](=O)[O-])cc2oc3c(c12)CCCC3	14	-8	x	1	34	36	x
NS(=O)(=O)c1ccc(N=Nc2c[nH]c(=O)c(O)c2)cc1	53*	14	x	-10	44*	71*	90*
O=C(CN1C(=O)C2C3C=CC(C3)C2C1=O)OCC(=O)c1ccc(Cl)c([N+](=O)[O-])c1 (centres undefined)	81*	5	13	-38	48*	71*	143*
C=CCn1c(-c2cccc3ccccc23)n[nH]c1=S	43*	13	x	-2	4	-18	15
COc1cccc(N2CC(C)Cn3c2nc2c3c(=O)[nH]c(=O)n2C)c1 (centres undefined)	46*	17	x	-6	44*	41	79*
COc1ccc(-c2csc(NC(=S)NC(=O)c3cc4ccccc4o3)n2)cc1Br	45*	-3	x	-3	5	41	9
O=P1(NC2CCCC2)OCC2(CO1)COP(=O)(NC1CCCC1)OC2 (centres undefined)	x	-6	6	x	0	10	x
CCCN(C)C[C@H]1OCc2cnnn2CCCC(=O)N([C@H](C)CO)C[C@@H]1C	x	-8	x	x	2	x	x
CN1/C(=C\C=C2/SC(=S)N(CC(=O)O)C2=O)C(C)(C)c2ccccc21	51*	0	x	-11	45*	59*	93*
c1ccc(NNC2=NCCS2)cc1	46*	39	x	-12	34	41	43

Screens: PubChem BioAssay, Sanford-Burnham Center for Chemical Genomics
